Structures are written as SMILES. Where only a bound is given, the exact number is not on record here.

Common to all, as to type: functional
The test system of experiment [1] is Rattus norvegicus. Description: Antiallergic activity in ip dosed Sprague-Dawley rat assessed as compound required to > 50% inhibition of egg albumin/Bordetulla pertusis antibody-induced passive sensitization treated 5 mins before induction by passive cutaneous anaphylaxis assay. In outline:
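Passive cutaneous anaphylaxis in Sprague-Dawley rats. Intradermal anti-egg-albumin antibody was left for 24 h, then compound was given ip 5 min before iv antigen and Evans blue, with six animals per dose. Initial doses were 25, 10 or 5 mg/kg, then a descending series down to 0.156 mg/kg. MED is the lowest dose giving >50% inhibition of weal area versus untreated rats, p ≤ 0.05 (Student's t test).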

In experiment [2] the test system is Rattus norvegicus. Description: Antiallergic activity in ip dosed Sprague-Dawley rat assessed as compound inhibition of egg albumin/Bordetulla pertusis antibody-induced passive sensitization treated 5 mins before induction by passive cutaneous anaphylaxis assay. The settings on record: read-out: ID50 (the source's name). In outline: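 Rat antiserum against egg albumin, raised with Bordetella pertussis as adjuvant, was injected intradermally into the middorsal skin. Sensitization developed for 24 h. Compound was given ip 5 min before iv egg albumin plus Evans blue, at 10 to 0.156 mg/kg with six rats per dose. Blue-weal area was compared with untreated rats as % inhibition. ID50 was reported with 95% confidence limits.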

Experiment [3] relates to Rattus norvegicus. Description: Ratio of DSCG MED to compound MED for antiallergic activity in ip dosed Sprague-Dawley rat assessed as compound inhibition of egg albumin/Bordetulla pertusis antibody-induced passive sensitization treated 5 mins before induction by passive cutaneous anaphylaxis assay.

For the compound `COc1ccc2sc3ccc4[nH]c(C(=O)O)cc(=O)c4c3c2c1`, the “MED>50” value in the experiment on Rattus norvegicus [1] was greater than 5 mg/kg.
Take `O=C(O)c1cc(=O)c2c(ccc3sc4ccc(F)cc4c32)[nH]1`: the “MED>50” value in the experiment on Rattus norvegicus [1] was greater than 5 mg/kg.
For the compound `O=C(O)c1cc(=O)c2ccc3sc4ccccc4c3c2[nH]1`, the “MED>50” value in the experiment with Rattus norvegicus [1] is greater than 10 mg/kg.
With `O=C(O)c1cc(=O)c2ccc3c(c2[nH]1)-c1ccccc1S3(=O)=O`, in the experiment with Rattus norvegicus [1], the “MED>50” value is 5 mg/kg.
Same read-out and setting: as for `O=C(O)c1cc(=O)c2ccc3c(c2[nH]1)S(=O)(=O)c1ccccc1-3`, the figure is greater than 25 mg/kg; as for `O=C(O)c1cc(=O)c2c(ccc3c4ccccc4sc32)[nH]1`, greater than 10 mg/kg; as for `O=C(O)c1cc(=O)c2c3c(ccc2[nH]1)-c1ccccc1S3(=O)=O`, greater than 10 mg/kg.
For the compound `O=C(O)c1cc(=O)c2cc3c(cc2[nH]1)S(=O)(=O)c1ccccc1-3`, the “MED>50” value with Rattus norvegicus [1] is 2.5 mg/kg.
Still for that read-out and setting: as for `O=C(O)c1cc(=O)c2c(ccc3sc4ccccc4c32)[nH]1`, the figure is 5 mg/kg; as for `O=C(O)c1cc(=O)c2c(ccc3sc4ccc(Br)cc4c32)[nH]1`, greater than 10 mg/kg; as for `O=C(O)c1cc(=O)c2c(ccc3sc4ccc(Cl)cc4c32)[nH]1`, greater than 10 mg/kg.
In the case of `Cc1ccc2sc3ccc4[nH]c(C(=O)O)cc(=O)c4c3c2c1`, in the experiment on Rattus norvegicus [1], the “MED>50” value was greater than 10 mg/kg.
For the compound `O=C(O)c1cc(=O)c2c(ccc3sc4c(Cl)cccc4c32)[nH]1`, the “MED>50” value in the experiment on Rattus norvegicus [1] is greater than 10 mg/kg.
Consider `COc1cccc2c1sc1ccc3[nH]c(C(=O)O)cc(=O)c3c12`, for which, in the experiment on Rattus norvegicus [1], the “MED>50” value is greater than 5 mg/kg.
On to `Cc1cccc2c1sc1ccc3[nH]c(C(=O)O)cc(=O)c3c12`, for which, in the experiment with Rattus norvegicus [1], the “MED>50” value is greater than 5 mg/kg.
Still for that read-out and setting: the result for `O=C(O)c1cc(=O)c2c(cc(Cl)c3sc4ccccc4c32)[nH]1` reads greater than 10 mg/kg.
Take `COc1cc2[nH]c(C(=O)O)cc(=O)c2c2c1sc1ccccc12`: the “MED>50” value in the experiment on Rattus norvegicus [1] is greater than 10 mg/kg.
`O=C(O)c1cc(=O)c2c3c(ccc2[nH]1)S(=O)(=O)c1ccccc1-3`: the ED50 with Rattus norvegicus [2] was 1.3 mg/kg.
For the compound `O=C(O)c1cc(=O)c2c3c(ccc2[nH]1)S(=O)(=O)c1ccc(Br)cc1-3`, the “MED>50” value with Rattus norvegicus [1] is greater than 10 mg/kg.
The same measure, in the same setting: the result for `O=C(O)c1cc(=O)c2c3c(ccc2[nH]1)S(=O)(=O)c1ccc(Cl)cc1-3` reads greater than 10 mg/kg; that for `Cc1ccc2c(c1)-c1c(ccc3[nH]c(C(=O)O)cc(=O)c13)S2(=O)=O`, 10 mg/kg.
With `COc1ccc2c(c1)-c1c(ccc3[nH]c(C(=O)O)cc(=O)c13)S2(=O)=O`, the “MED>50” value in the experiment on Rattus norvegicus [1] amounted to 2.5 mg/kg.
On the same count and under the same terms, the result for `CCCCCCOc1ccc2c(c1)-c1c(ccc3[nH]c(C(=O)O)cc(=O)c13)S2(=O)=O` reads greater than 10 mg/kg; that for `O=C(O)c1cc(=O)c2c3c(ccc2[nH]1)S(=O)(=O)c1ccc(F)cc1-3`, 5 mg/kg.
Turning to `O=C(O)c1cc(=O)c2c3c(ccc2[nH]1)S(=O)(=O)c1c(Cl)cccc1-3`, the “MED>50” value with Rattus norvegicus [1] stood at 5 mg/kg.
Turning to `COc1cccc2c1S(=O)(=O)c1ccc3[nH]c(C(=O)O)cc(=O)c3c1-2`, the “MED>50” value in the experiment with Rattus norvegicus [1] is 2.5 mg/kg.
As for `Cc1cccc2c1S(=O)(=O)c1ccc3[nH]c(C(=O)O)cc(=O)c3c1-2`, the “MED>50” value in the experiment on Rattus norvegicus [1] was determined as 2.5 mg/kg.
As for `O=C(O)c1cc(=O)c2c3c(c(Cl)cc2[nH]1)S(=O)(=O)c1ccccc1-3`, in the experiment with Rattus norvegicus [1], the “MED>50” value was 2.5 mg/kg.
Same read-out and setting: as for `COc1cc2[nH]c(C(=O)O)cc(=O)c2c2c1S(=O)(=O)c1ccccc1-2`, the figure is 1.25 mg/kg; as for `COc1cc2c(c3c(=O)cc(C(=O)O)[nH]c13)-c1ccccc1S2(=O)=O`, 1.25 mg/kg.
In the case of `O=C(O)c1cc(=O)c2c3c(cc(Br)c2[nH]1)S(=O)(=O)c1ccccc1-3`, the “MED>50” value with Rattus norvegicus [1] was found to be 2.5 mg/kg.
As to `O=C(O)c1cc(=O)c2c(ccc3c2c2ccccc2[s+]3[O-])[nH]1` (stereo not drawn), in the experiment on Rattus norvegicus [2], the ED50 was 0.3 mg/kg. Also, the Ratio with Rattus norvegicus [3] amounted to 8.
In the case of `O=C(O)c1cc(=O)c2c([nH]1)c(Br)cc1c2c2ccccc2[s+]1[O-]` (stereo not drawn), the “MED>50” value in the experiment on Rattus norvegicus [1] came out at 2.5 mg/kg.
`O=C(O)c1cc(=O)c2cc3c(cc2[nH]1)-c1ccccc1S3(=O)=O`: in the experiment on Rattus norvegicus [1], the “MED>50” value came out at 2.5 mg/kg.
`O=C(O)c1cc(=O)c2c(Cl)c3c(cc2[nH]1)-c1ccccc1S3(=O)=O`: the “MED>50” value in the experiment with Rattus norvegicus [1] came out at 0.312 mg/kg. In addition, the Ratio with Rattus norvegicus [3] was 8.
For `O=C(O)c1cc(=O)c2cc3c(c(Cl)c2[nH]1)-c1ccccc1S3(=O)=O`, the “MED>50” value in the experiment with Rattus norvegicus [1] amounted to 0.625 mg/kg. Besides, in the experiment on Rattus norvegicus [3], the Ratio is on record as 4.
Regarding `O=C(O)c1cc(=O)c2cc3c(c(Br)c2[nH]1)-c1ccccc1S3(=O)=O`, the “MED>50” value in the experiment with Rattus norvegicus [1] was 1.25 mg/kg.
In the case of `O=C(O)c1cc(=O)c2c(Cl)c3c(c(Cl)c2[nH]1)-c1ccccc1S3(=O)=O`, in the experiment with Rattus norvegicus [1], the “MED>50” value turned out to be 1.25 mg/kg.
Same read-out and setting: the result for `Cc1c2c(cc3c(=O)cc(C(=O)O)[nH]c13)S(=O)(=O)c1ccccc1-2` reads 1.25 mg/kg; that for `O=C(O)c1cc(=O)c2cc3sc4ccccc4c3c(Cl)c2[nH]1`, greater than 10 mg/kg; that for `O=C(O)c1cc(=O)c2cc3sc4ccccc4c3c(Br)c2[nH]1`, greater than 10 mg/kg.
Consider `CSCc1c2[nH]c(C(=O)O)cc(=O)c2cc2sc3ccccc3c12`, for which the “MED>50” value with Rattus norvegicus [1] is greater than 5 mg/kg.
On to `O=C(O)c1cc(=O)c2cc3c(cc2[nH]1)c1ccccc1[s+]3[O-]` (stereo not drawn), for which the “MED>50” value with Rattus norvegicus [1] was 1.25 mg/kg.
Still for that read-out and setting: as for `O=C(O)c1cc(=O)c2cc3c(c(Cl)c2[nH]1)c1ccccc1[s+]3[O-]` (stereo not drawn), the figure is 1.25 mg/kg.
For `O=C([O-])c1cc(=O)c2c(OCC(O)COc3cccc4oc(C(=O)[O-])cc(=O)c34)cccc2o1.[Na+].[Na+]` [CROMOLYN SODIUM], the ED50 in the experiment on Rattus norvegicus [2] was determined as 2.6 mg/kg.

The values above are taken from ChEMBL document CHEMBL3244337, “Antiallergic activity of tetracyclic derivatives of quinoline-2-carboxylic acid. 2. Some benzothienoquinolinecarboxylic acids” (1978).
